Test results published in ChEMBL document CHEMBL4513216, “Probing the Open Global Health Chemical Diversity Library for Multistage-Active Starting Points for Next-Generation Antimalarials” (ACS Infect Dis, 2020).

Experiment: Toxicity liver stage against HepG2, at 10uM
Type: cell-based
Parameters: test concentration 10 uM, cell line HepG2-A16-CD81EGFP
Conditions: human, HepG2-A16-CD81EGFP cells; read-out: INHIBITION
Procedure, shortened: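 Uninfected HepG2-A16-CD81EGFP cells, 3 × 10^3 per well, 1536-well, plated on prespotted compound at 10 μM final, parasite-free screening media added to match infected plates; puromycin 10 μM positive, DMSO 0.5% negative; run in parallel with 48 h PbLuc assay at 37 °C, 5% CO2; viability by CellTiter-Glo luminescence, normalized to controls.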

SMILES | cytotoxicity at 10 µM
O=C(CS(=O)(=O)C1CCCC1)NC1CCCc2cc(OC(F)F)ccc21 (stereo not drawn) | 4.84%
Cc1cccn2c(CNC(C)CCc3ccc(O)cc3)cnc12 (stereo not drawn) | 1.95%
O=C(CCc1cc2n(n1)CCCN(C(=O)[C@H]1CCCO1)C2)NC1CC1 | 4.78%
CC(C)NC(=O)N1CC[C@@H]2CN(Cc3ccccc3)S(=O)(=O)[C@@H]2CC1 | 9.62%
COc1ccc(CN2CCOC[C@H](Oc3cccnc3)C2)cc1 | -4.03%
CCCS(=O)(=O)N1CCC2(CCN(Cc3cccc(F)c3)C2=O)C1 (stereo not drawn) | 8.07%
CCOCc1nn(C)c2c1CN(C(=O)c1ccno1)CC2 | 8.61%
Cc1[nH]nc(CCC(=O)NCC2CCCN(C3CCCC3)C2)c1C (stereo not drawn) | -7.7%
NC(=O)c1ccc(OCC(=O)NC2CCc3c(F)cccc32)cc1 (stereo not drawn) | 14.4%
CC(C)c1cc(C(=O)N2CCC3(CCc4ccccc4C(=O)N3)C2)on1 (stereo not drawn) | 2.53%
Cc1cc(C(=O)Nc2n[nH]c(C3CC3)n2)c2c(C)noc2n1 | -1.86%
CN(C)CC1(O)CCCN(C(=O)c2cnc(-c3ccccn3)nc2)C1 (stereo not drawn) | -5.53%
CNS(=O)(=O)c1ccc(CNC(=O)N(C)CC(C)C)cc1 | 1.08%
CSCCC(=O)N1CCC(c2nccn2Cc2cscn2)CC1 | 1.41%
Cc1nn(C)c(N(C)C)c1CNCCNS(C)(=O)=O | -5.05%
COCCCn1ccc(NCc2ccc(NC(C)=O)cc2)n1 | 2.33%
O=C(N1CCOCC1)[C@@]12CCO[C@@H]1CCN(C1CCOCC1)C2 | 5.83%
Cc1ccc(C(=O)NS(=O)(=O)c2cc(F)ccc2F)c(=O)[nH]1 | -1.73%
CS(=O)(=O)N1CCC(O)(Cn2c(C3CC3)nc3ccccc3c2=O)CC1 | 3.06%
O=C1[C@H]2CN(Cc3nccs3)C[C@H]2CN1c1ccsc1 | 3.06%
COc1ccc2c(c1)OCC(Cc1ccc(C)nc1N)C2 (stereo not drawn) | -2.57%
Cc1ccc(C(=O)N(C)Cc2csc(Br)c2)c(=O)[nH]1 | 15.3%

SMILES | cytotoxicity at 10 µM
CC(C)Oc1ccccc1C1CC(=O)Nc2nc(N3CCOCC3)sc21 (stereo not drawn) | 14.3%
O=C(C1CCCC1)N1CC[C@]2(O)CCN(Cc3ncccn3)C[C@@H]2C1 | 9.04%
CCS(=O)(=O)NCCCn1ncc2c(C)cccc21 | 6.8%
CC(C)=CCC1(CO)CCCN(Cc2cnc(N3CCOCC3)nc2)C1 (stereo not drawn) | -2.6%
Cc1nc(C)n(CC2CCCN(Cc3ccccc3C#N)C2)n1 (stereo not drawn) | -16.4%
COCCN1CC(C(=O)N(C)Cc2ccc(Cl)s2)CC1=O (stereo not drawn) | 8.69%
COc1ncccc1C(=O)NCC1Cc2ccccc2O1 (stereo not drawn) | -13.4%
COCC1CCN(C(=O)c2cc(-c3ccco3)nc3c(Cl)cccc23)C1 (stereo not drawn) | 1.12%
N#Cc1cccnc1OC1CCN(S(=O)(=O)c2ccc(F)c(Cl)c2)CC1 | 6.27%
Cc1nc(-c2cc(F)c3c(c2)CC(CN)O3)c[nH]1 (stereo not drawn) | 9.15%
Cc1nc(O)c2nnn(C[C@H]3CCCN3C(=O)c3ccc(F)cc3)c2n1 | -4.28%
Cc1cc(NC(=O)NCC(C)N2CCc3ccccc32)no1 (stereo not drawn) | -6.34%
CCC(NC(=O)CNCC(F)(F)F)c1cc(F)ccc1F (stereo not drawn) | -4.56%
COCCNC(=O)NCc1ccc(OC(C)C)c(F)c1 | -8.48%
Cc1nnc(C(C)N2CCN(Cc3noc(C(C)(C)C)n3)CC2)o1 (stereo not drawn) | -13.3%
CC(C)c1nnc2n1CCN(C(=O)c1ccc3c(c1)NC(=O)CO3)C2 | 7.07%
CN1CCN(Cc2cnn(-c3ccccc3Cl)c2)[C@H]2CS(=O)(=O)C[C@H]21 | 6.19%
COc1cccc(S(=O)(=O)NC(=O)COc2c(C)cccc2C)c1 | -5.84%
CNC(=O)[C@@H]1C[C@@H]2CCN(Cc3ccoc3)C[C@H]2O1 | -108%
O=C(C1CC1)N1CCN(C(=O)C2CC(=O)N(c3ccccc3Br)C2)CC1 (stereo not drawn) | 12.8%
Cc1nnsc1CN(C)C(=O)c1ccc(CSc2nnc[nH]2)o1 | -3.33%
O=C(O)C1(O)CCN(c2ccnc3c(C(F)(F)F)cccc23)CC1 | 5.56%

SMILES | cytotoxicity at 10 µM
CC(C)C(=O)NCC(=O)NCC1CCN(c2cnn(C)c(=O)c2)CC1 | 3.47%
Cc1cccnc1CN1CCC(c2nnc(Cn3cccn3)n2C)CC1 | -11.5%
CC(C)NC(=O)NCc1ccccc1NS(=O)(=O)c1ccccc1 | 9.6%
COc1ccccc1C(NC(=O)C1CCC1)c1noc(C)n1 (stereo not drawn) | 0.338%
CCCNC(=O)NC(=O)CN1CCN(Cc2nccn2CC)CC1 | -14.3%
Cn1cc(CN2CCC[C@]3(C[C@@H](Oc4ccccn4)CO3)C2)cn1 | 7.5%
OCC(O)CSCc1cn(-c2ccc(Cl)cc2)nn1 (stereo not drawn) | 3.2%
CCS(=O)(=O)N1CCC2(CN(c3cccc(F)c3)C(=O)CN2C)C1 (stereo not drawn) | -74.4%
CC(C)CNC(=O)c1nc(COc2ccc3c(c2)OCO3)no1 | 2.93%
COCCN(Cc1ccoc1)S(=O)(=O)c1ccc(OC)c(Cl)c1 | 6.27%
Cc1ccc(F)c2c1N(C(=O)c1ccc(S(C)(=O)=O)cc1)CCC2 | 2.97%
Fc1ccc(F)c(CN2CCC(c3cc4ncccc4cn3)CC2)c1 | -5.14%
COCCn1cc(C(=O)N2CCCC2c2cc(C)no2)ccc1=O (stereo not drawn) | -17.7%
Cc1ccc(CC(=O)N2CCN(C3CCOC3=O)CC2)cc1 (stereo not drawn) | -18.7%
CCOCC(=O)N1CCC(Oc2ccc(Cl)cn2)CC1 | 7.39%
Cc1ncc(CN2CCN(C(=O)C3CCC3)[C@@H]3CS(=O)(=O)C[C@@H]32)cn1 | -4.19%
Cc1nc(CCNC(C)c2ccc3c(c2)OCCCO3)cs1 (stereo not drawn) | 3.3%
Cc1ccnn1CCC(=O)N1CCCC2(C1)NC(=O)c1ccccc1O2 (stereo not drawn) | -0.776%
NC(=O)C1CCN(Cc2cc3c(cc2Br)OCCO3)C1 (stereo not drawn) | 0.641%
Cc1ccc(S(=O)(=O)N2CCOCC2C#N)cc1Br (stereo not drawn) | 6.08%
Cc1cc(N2CCCC(O)(CN(C)C)C2)c2cc3c(cc2n1)OCO3 (stereo not drawn) | 0.935%
Fc1ccc(-c2cnc(C3CCCN3)cn2)cc1 (stereo not drawn) | -2.79%

SMILES | cytotoxicity at 10 µM
c1cncc(N2CCO[C@H]3CN(CC4CCOC4)C[C@H]32)c1 (stereo partly drawn) | -95.7%
Cc1nn(CN(CC(C)C)C2CC2)c(=O)c2noc(C)c12 | -3.39%
CN(Cc1noc(C2CC2)n1)C1CCN(Cc2cccc(F)c2F)C1 (stereo not drawn) | -13%
CCOCc1cccc(S(=O)(=O)Nc2ncc(C)s2)c1 | 6.38%
CCc1ccc(C(=O)N2CCC3(CCC(=O)N(CCN(C)C)C3)CC2)[nH]1 | 5.96%
CNC(=O)c1cccc(NC(=O)CN2CCCN(S(C)(=O)=O)CC2)c1 | 3.56%
CC(Nc1nc(-c2ccccc2)nc2c1CCNCC2)c1nccs1 (stereo not drawn) | 2.49%
Cc1nc(CC(=O)N2CCC(Nc3cccnn3)CC2)cs1 | -9.45%
CN(CCN1CCCCCC1)Cc1cnc(N)nc1 | 0.993%
Cc1cnc(Nc2cccc(C3CCCN3Cc3cn(C)nc3C)n2)s1 (stereo not drawn) | 13.2%
Cn1cc(CCNC(=O)N2CCCc3c(F)cccc32)cn1 | 14.3%
Cc1cccc2[nH]c(COCC(=O)N3CCCn4cncc4C3)nc12 | 2.03%
O=C(c1ccc(C2CCCO2)s1)N1CCS(=O)(=O)CC1 (stereo not drawn) | -14.8%
COc1cc(C2CC(=O)Nc3c2nc2n3CCCC2)cc(OC)c1O (stereo not drawn) | -9.59%
CNc1nccc(-c2cn(C)nc2C)n1 | -6.59%
CC(C)(C)c1cc(=O)[nH]c(-c2ccccc2CN2CCCCCC2)n1 | -42%
CC(C)(O)CCc1cccc(C(=O)NCC2CN(S(C)(=O)=O)CCO2)c1 (stereo not drawn) | 2.29%
Cn1ncc2c1CN(Cc1cccnc1)CC2COCC1CC1 (stereo not drawn) | -10.7%
Cc1cccc(C2(NC(=O)CCN3C(=O)CCC3=O)CCCC2)c1 | -17.4%
Cc1noc(CNC(=O)c2ccccc2-n2cc(CN)cn2)n1 | -19.6%
Cc1cc(=O)n(CC(=O)Nc2ccc(Cl)cc2)nc1C | -1.74%
Cc1nn(C)c2c(N3CCCC3)nc(C3CC3)nc12 | 0.12%

SMILES | cytotoxicity at 10 µM
O=C(COc1cccc(Cl)c1)N1CCOCC(O)(CN2CCCC2)C1 (stereo not drawn) | -4.68%
COc1ncccc1C(=O)N1CCC(c2nc3c(C)cccc3[nH]2)CC1 | 11.7%
Cc1cc(CN2CCN(C(=O)C3CCC3)[C@@H]3CS(=O)(=O)C[C@@H]32)ccc1F | 0.66%
CN(CCc1ccccn1)C(=O)Nc1cc(C(F)(F)F)c[nH]c1=O | 17.2%
CN1CC2(CCN(CCOCCO)CC2)CC(c2ccccc2)C1=O (stereo not drawn) | -9.88%
C1CCN(Cc2nnn3c2CN(CC2CC2)CCC3)C1 | -139%
CNC(=O)COc1ccc(CNCc2ccc(F)cc2F)cc1 | -8.6%
CN(c1ncc(C(=O)NCc2ccccc2)c(N)n1)C1CCCCC1 | -4.31%
CC(C)n1nc2c(cc1=O)CN(Cc1nc(-c3ccco3)no1)CC2 | 2.35%
COc1ccccc1N1CCN(C(=O)c2ccoc2)CC1 | 11.5%
CCN1CC(COC(C)(C)C)Oc2ccncc2S1(=O)=O (stereo not drawn) | -3.43%
CCC(=O)N1CCC(Cc2ccccc2-c2ccncc2)(C(N)=O)C1 (stereo not drawn) | -25.3%
O=C(NCC1CC1)[C@H]1CC[C@@H]2[C@@H](CCN2Cc2nccs2)O1 | 6.93%
CCc1ccccc1OCCN1CCC(NS(C)(=O)=O)CC1 | -20.4%
Cc1nc([C@H]2C[C@@H]3CCN(Cc4scnc4C)C[C@H]3O2)no1 | -129%
Cc1cccc(C2(NCCCS(C)(=O)=O)CCCC2)c1 | 1.3%
O=C(NCC(=O)N1CCCC1Cc1cccc(F)c1)C1CCCC1 (stereo not drawn) | -18%
CCC(=O)N1Cc2nnc(C3CCOCC3)n2C(Cc2c[nH]cn2)C1 (stereo not drawn) | -11.2%
O=C(NCCc1nccs1)c1cn(CCN2CCNCC2)nn1 | -4.41%
COCCc1noc(CN(C)C2CCCN(c3ccc(C)nn3)C2)n1 (stereo not drawn) | 19.3%
